Results of several laboratories.
Compare with care: the assays were run in different laboratories.
Target: Ephrin type-A receptor 5 (EPHA5, Homo sapiens, UniProt P54756)

| Structure (SMILES) | test | conditions | remaining binding [%] |
| --- | --- | --- | --- |
| COc1cccc(CNC(=O)c2nc3scc(COCc4ccc(C(=O)O)cc4)c3c(=O)[nH]2)c1 | cell-free assay, competition with immobilised ligand | 1 µM | 98.5 |
| C[C@H]1CCN(c2nccc(-c3cnn4ncccc34)n2)C1 | binding | 1 µM | 95 |
| CNC(=O)[C@@H]1CC[C@@H](n2c(-c3ccc4cnccc4c3)nc3ccc(C(=O)NCc4cccc(C(N)=O)c4)cc32)C1 | binding, competition with immobilised ligand | 1 µM | 100 |
| C[C@@]1(Cc2ccc(C#N)cc2)C(=O)N(c2cc(Cl)cc(Cl)c2)c2ncc(C(=O)NC3(c4nc(C5CCC5)no4)CC3)n21 | cell-free assay, competition with immobilised ligand | 1 µM | 100 |
| CC1CCCN1c1nccc(-c2cnn3ncccc23)n1 (centres unmarked) | binding | 1 µM | 100 |
| O=C(c1ccc(Nc2nccc(-c3cc4ccccc4s3)n2)cc1)N1CCC(N2CCCC2)CC1 | binding, competition with immobilised ligand | 1 µM | 100 |
| O=C(Nc1c[nH]nc1C(=O)NC1CCNCC1)c1cc(F)cc(F)c1 | binding, competition with immobilised ligand | 1 µM | 100 |
| N[C@H]1CCN(c2nccc(-c3cnn4ncccc34)n2)C1 | binding | 1 µM | 100 |
| COc1ncc2cc3ccccc3nc2c1C#N | cell-free assay, competition with immobilised ligand | 5 µM | 99 |
| O=C(Nc1cnc(Oc2ccc(F)cc2)nc1)N1CCc2ncccc2[C@@H]1c1ccc(F)cc1 | cell-free assay, competition with immobilised ligand | 1 µM | 100 |
| O=C(NCCCN1CCOCC1)c1ccc(Nc2ncc(Cl)c(-c3ccc(Cl)s3)n2)cc1 | binding, competition with immobilised ligand | 1 µM | 99 |
| Cc1cc(C)c(-n2ccn3nc(-c4cccnc4)cc23)cc1NC(=O)c1cc(C#N)cc(S(F)(F)(F)(F)F)c1 | cell-free assay, competition with immobilised ligand | 0.1 µM | 92.4 |
| CN(CCCC(F)(F)F)c1nccc(-c2cnn3ncccc23)n1 | binding | 1 µM | 100 |
| Nc1ncc2c(n1)-c1c([nH]c3ccc(C#CC4CC4)cc13)CCCC2 | binding, competition with immobilised ligand | 1 µM | 97 |
| COc1ccnn2ncc(-c3ccnc(N(C)C)n3)c12 | binding | 1 µM | 100 |
| CC1=C(C#N)[C@@H](c2ccc3[nH]nc(C)c3c2)C(C#N)=C(c2ccc(Cl)cc2)N1 | cell-free assay, competition with immobilised ligand | 1 µM | 100 |
| O=C(c1ccc(Nc2ncc(Cl)c(-c3cc4ccccc4s3)n2)cc1)N1CCC(N2CCCC2)CC1 | binding, competition with immobilised ligand | 1 µM | 86 |
| CCN1CCN(Cc2ccc(C(=O)Nc3ccc(C)c(Oc4ccc5c(c4)CC(=O)N5)c3)cc2C(F)(F)F)CC1 | binding, competition with immobilised ligand | 1 µM | 100 |
| c1cnn2ncc(-c3ccnc(N4CCC45COC5)n3)c2c1 | binding | 1 µM | 99 |
| CNC(=O)Nc1ccc2c(c1)[C@@]1(CC2)OC(=O)N(CC(=O)N(Cc2ccc(F)cc2)[C@@H](C)C(F)(F)F)C1=O | cell-free assay, competition with immobilised ligand | 1 µM | 94 |
